Results from ChEMBL document CHEMBL4041489, “Meroterpenoids and Chalcone-Lignoids from the Roots of Mimosa diplotricha” (J Nat Prod, 2016).

Tests used:
[1] = Inhibition of rat protein farnesyltransferase pretreated for 15 mins followed by dansyl-Gly-Cys-Val-Leu-Ser-OH substrate addition in presence of farnesyl pyrophosphate measured after 30 mins by fluorescence assay
HepG2 = assay: Antiproliferative activity against human HepG2 cells measured after 72 hrs by SRB assay; assay type: functional; details: HepG2, 72 h
How it was run: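 HepG2 cells from BCRC grown in RPMI 1640 with 10% FBS, nonessential amino acids, penicillin/streptomycin at 37 °C, 5% CO2. Cells were seeded in 10% FBS medium, and a T0 plate was TCA-fixed at 24 h. Compound or DMSO was added for 72 h, then cells were fixed with 10% TCA and stained with 0.4% SRB. Absorbance read at 515 nm; % growth vs T0 and control gave GI50.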

[2] = Inhibition of porcine brain protein farnesyltransferase using p21 ras protein as substrate in presence of [3H]FPP after 1 hr by liquid scintillation counting method; design: species or system Sus scrofa

Row | Compound | IC50 [1] | GI50 (HepG2) | IC50 [2]
1 | COC1=CC(=O)[C@@]2(c3cc(=O)c4ccc(O)cc4o3)[C@H](CC=C(C)[C@@H]2C[C@]2(C)[C@@H](C(=O)O)CC=C3[C@H]2CCCC3(C)C)C1=O | 27.9 µM | > 10 µM | 
2 | COC1=CC(=O)[C@@]2(c3cc(=O)c4c(O)cc(O)cc4o3)[C@H](C[C@]3(C)[C@@H](C(=O)O)CC=C4[C@H]3CCCC4(C)C)C(C)=CC[C@H]2C1=O | 8.5 µM | > 10 µM | 
3 | COC1=CC(=O)[C@@]2(c3cc(=O)c4ccc(O)cc4o3)[C@H](C[C@]3(C)[C@@H](C(=O)O)CC=C4[C@H]3CCCC4(C)C)C(C)=CC[C@H]2C1=O | 47 µM | > 10 µM | 

Compounds with a lower IC50 [1], results first:

Row | IC50 [1] | GI50 (HepG2) | IC50 [2] | Compound
4 | 7.5 µM | > 10 µM |  | COC1=CC(=O)[C@@]2(c3cc(=O)c4ccc(OC)cc4o3)[C@H](C[C@]3(C)[C@@H](C(=O)O)CC=C4[C@H]3CCCC4(C)C)C(C)=CC[C@H]2C1=O
5 | 5 µM | 8.6 µM |  | COC1=CC(=O)[C@@]2(c3cc(=O)c4c(O)cc(OC)cc4o3)[C@H](C[C@]3(C)[C@@H](C(=O)O)CC=C4[C@H]3CCCC4(C)C)C(C)=CC[C@H]2C1=O
6 | 5.1 µM | > 10 µM |  | COC1=CC(=O)[C@@]2(c3cc(=O)c4c(O)cc(O)cc4o3)[C@H](CC=C(C)[C@@H]2C[C@]2(C)[C@@H](C(=O)O)CC=C3[C@H]2CCCC3(C)C)C1=O
7 | 0.1 µM |  | 0.05 to 0.075 µM | CSCC[C@H](NC(=O)c1ccc(NC(=O)[C@@H](N)CS)cc1)C(=O)O
